Hits are enriched below; roughly 2% of the tested compounds scored in any of these assays.
CHRM1 antagonist: human CHRM1 antagonism | P11229 | CHO-K1 hM1, Fluo-8 calcium fluorescence, ACh EC80 antagonist | inhibition, % at 3 µM | hit rate 1.3% among 360,000 | AID 588852;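 active means percent inhibition above its own plate's cutoff, namely the mean of that plate's compound wells plus 3 SD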;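 further: peak over basal fluorescence ratio during 140 s after agonist addition; 0% = ACh EC80 plus DMSO and 100% = DMSO alone without agonist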
Target sequence (P11229 whole entry, looked up): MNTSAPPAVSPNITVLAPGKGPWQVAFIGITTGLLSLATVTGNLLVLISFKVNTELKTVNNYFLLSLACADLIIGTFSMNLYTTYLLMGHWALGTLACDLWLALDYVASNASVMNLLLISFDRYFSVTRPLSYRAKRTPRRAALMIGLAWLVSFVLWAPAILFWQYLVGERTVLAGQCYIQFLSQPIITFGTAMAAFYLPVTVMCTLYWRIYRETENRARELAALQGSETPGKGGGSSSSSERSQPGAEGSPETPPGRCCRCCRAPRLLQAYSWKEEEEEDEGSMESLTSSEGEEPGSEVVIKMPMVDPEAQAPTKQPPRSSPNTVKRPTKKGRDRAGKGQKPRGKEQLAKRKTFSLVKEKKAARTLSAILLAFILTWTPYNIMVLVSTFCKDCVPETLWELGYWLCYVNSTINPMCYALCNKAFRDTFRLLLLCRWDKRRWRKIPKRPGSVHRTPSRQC
CHRM1 agonist: human M1 muscarinic receptor agonism; activation, % at 3 µM; hit rate 0.33% among 360,000; P11229; AID 588814; CHO-K1 hM1, Fluo-8 calcium fluorescence, agonist mode; 0% DMSO, 100% acetylcholine EC100;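 active means activation above the run's mean compound activation plus 3 SD, cut at about 16% in these data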;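 further: peak over basal fluorescence ratio within a 140 s kinetic read after compound addition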
M5 PAM: positive allosteric modulators of human muscarinic M5 receptor. CHO-K1 hM5, Fluo-8 calcium, ACh EC20 PAM; 0% = ACh EC20, 100% = ACh EC100. activation, % at 3 µM. hit rate 0.3% among 360,000. AID 624038;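 active means activation above the run cutoff, the mean activation of all test compounds plus 3 SD, cut at about 18% in these data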
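Assay system – human M5 receptor in CHO-K1 cells · Read-out – % activation, ACh-normalized · Technique – Fluo-8 calcium fluorescence · Dosing – single-point, 3 µM nominal · Incubation – Fluo-8 loading 80 min at 37 °C plus 30 min room temperature · Repeats – singlicate, one well per test compound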
CHRM5 agonist: CHRM5 agonism in calcium assay; P08912; CHO-K1 hM5 cells, Fluo-8 calcium fluorescence; 0% DMSO wells, 100% maximal acetylcholine response; activation, % at 3 µM; hit rate 0.19% among 360,000;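 active means activation above the run's mean over test compounds plus 3 SD, cut at about 23% in these data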;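 further: signal is peak over basal fluorescence ratio across the kinetic read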
CHRM5 antagonist: CHRM5 antagonism in calcium assay; hit rate 0.59% among 360,000; inhibition, % at 3 µM; CHO-hM5 cells, Fluo-8 calcium fluorescence, ACh EC80;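 active means inhibition above a per-plate cutoff, the mean of that plate's test compounds plus 3 SD, cut at about 27% in these data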;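 further: 0% = acetylcholine EC80 with DMSO and 100% = DMSO without agonist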
M1 PAM: positive allosteric modulators of human M1 muscarinic receptor; P11229; CHO-K1 hM1, Fluo-8 calcium fluorescence, ACh EC20; 0% = ACh EC20, 100% = maximal ACh; activation, % at 3 µM; hit rate 0.088% among 360,000; in the data active means activation above about 19%, passing the limit was not always enough
The depositor's hits bear a star.

SMILES | CHRM1 antagonist | CHRM1 agonist | M5 PAM | CHRM5 agonist | CHRM5 antagonist | M1 PAM
O=[N+]([O-])c1ccc(N2CCCNCC2)c2ncccc12 | 82.0* | -7.5 | -31.9 | -19.1 | 28.7* | -24.0
CN1C(C(=O)N2CCC3(CC2)OCCO3)=CC(c2ccc(F)cc2)=NS1(=O)=O | 4.4 | -1.4 | -7.3 | 0.3 | 14.8 | -0.3
N#CCCn1cc(C(=O)O)c(-c2cccc([N+](=O)[O-])c2)n1 | -10.7 | -1.5 | 9.6 | -1.0 | -0.2 | 6.0
COC(=O)C1=C(c2cc3ccccc3o2)C[C@@H]2CC[C@H]1N2C | 35.0* | -14.4 | -17.6 | -11.1 | 7.9 | -29.7
O=C(NCC1=C(c2ccc3ccccc3c2)C[C@@H]2CC[C@H]1N2Cc1ccco1)c1ccc([N+](=O)[O-])cc1 | 43.2* | -7.8 | -6.0 | -3.3 | 11.1 | -28.9
CN(C)c1ccc(-[n+]2c(-c3ccccc3)cc(-c3ccccc3)cc2-c2ccccc2)cc1 | 55.7* | -10.7 | -16.4 | -4.1 | 78.4* | -32.7
COC(=O)C1=C(c2cccc(OCc3ccccc3)c2)C[C@@H]2CC[C@H]1N2C(=O)NCc1ccc(C(F)(F)F)cc1 | 8.8 | -3.2 | -9.0 | -2.3 | 15.1 | -2.4
COC(=O)C1=C(c2cccc(OCc3ccccc3)c2)C[C@@H]2CC[C@H]1N2C(=O)NCc1ccc(F)cc1 | 38.1* | -12.7 | -30.8 | -12.8 | 27.2* | -33.8
c1ccc(-c2cc(-c3ccccc3)[n+](-c3ccccc3)c(-c3ccccc3)c2)cc1 | 42.9* | 2.5 | -31.0 | -11.8 | 48.2* | -17.3
O=C1C2CCN(CC2)[C@@H]1Cc1ccc2ccccc2c1O | 40.1* | -2.5 | -17.5 | -5.7 | 30.1* | -17.0
CCN(CC)c1ccc(CNCCc2ccc(F)cc2)cc1 | 30.0* | -4.2 | 2.5 | -11.8 | 1.3 | -19.6
COc1cccc(C(=O)C2CCCN(Cc3ccc4nonc4c3)C2)c1 (centres undefined) | 10.5 | -12.7 | -4.7 | -9.6 | -1.9 | -29.6
c1ccc(Nc2ccc3ccccc3c2)cc1 | 11.7 | -5.3 | -6.4 | -1.1 | 6.8 | -10.4
O=c1[nH]c(O)c(C=Nc2ccc(Cl)c(C(F)(F)F)c2)c(=O)[nH]1 | 40.8* | -10.9 | -34.5 | -25.4 | 37.8* | -25.7
COc1ccc(C(CNC(=O)c2ccc3c(c2)CCC3)N(C)C)cc1 (centres undefined) | 4.9 | -9.4 | 1.7 | -7.0 | 4.7 | 0.8
COC(=O)C1=C(c2ccccc2)C[C@@H]2CC[C@H]1N2C(=O)NCc1ccc(F)cc1 | 67.0* | -12.8 | -18.9 | -11.0 | 11.5 | -37.0
O=C(NCC1=C(c2ccc3ccccc3c2)C[C@@H]2CC[C@H]1N2Cc1ccco1)c1ccncc1 | 25.4 | -10.8 | 1.0 | -2.0 | 3.5 | -24.2

Source: PubChem (The Scripps Research Institute Molecular Screening Center)
